Only some compounds are listed: those with a hit (about 2.3% of all), similar ones and a draw of the others.
TRPC6 act: mouse TRPC6 channel activators, primary screen, cell-based, HEK293, membrane potential dye | HEK293-TRPC6 membrane potential dye fluorescence; stronger effect = higher value | B-score at 10 µM | actives 0.13% (n = 310,000) | AID 2550, 2010;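 active = B-score of the integrated fluorescence ratio above library mean plus 3 SD, and starting fluorescence ratio within library mean plus 5 SD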;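 note: higher score means more depolarization so channel activation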
TRPC4 act: activators of mouse TRPC4 channel, primary screen, Fluo4 calcium, HEK293 TRPC4beta/mu-opioid cells; actives 0.49% (n = 310,000); Fluo4 calcium fluorescence; stronger effect = higher value; B-score at 10 µM; AID 2237, 2010;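 active = B-score above 5 SD of library B-scores, and initial fluorescence ratio not above library mean plus 5 SD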;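 note: positive B-score marks a calcium rise read as TRPC4 activation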
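Material: HEK293 stable line with TRPC4beta plus mu-opioid receptor; technique: Fluo4 calcium-sensitive dye fluorescence, kinetic, 1 Hz baseline; timing: Fluo4 dye loading 45 min at room temperature, 110 s recording; controls: assay buffer as low control, maximal DAMGO as high control; read-out: integrated baseline-normalised fluorescence ratio, converted to per-well B score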
TRPC4 block: inhibitors of mouse TRPC4 channel, primary screen, Fluo4 calcium, HEK293 TRPC4beta/mu-opioid cells. B-score at 10 µM. Short transient receptor potential channel 4 (Mus musculus), Q9QUQ5. DAMGO-evoked Fluo4 calcium flux; stronger effect = lower value. AID 2247, 2010. actives 0.39% (n = 300,000);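 active = B-score over 3 SD under the library average, no early fluorescence shift, positive overall ratio signal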
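Material: HEK293 cells with stable TRPC4beta plus mu-opioid receptor expression; probe or stimulus: DAMGO in two steps, submaximal then maximal; technique: Fluo4 calcium fluorescence by kinetic imaging, 5 s 1 Hz baseline; measure: integrated fluorescence ratio relative to baseline, converted to per-well B score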
TRPC4 potent: positive allosteric modulators of TRPC4, primary screen, cell-based, mouse TRPC4beta, HEK293 mu-opioid, Fluo-4 calcium; Short transient receptor potential channel 4 (Mus musculus), Q9QUQ5; DAMGO EC20, Fluo-4 Ca2+ flux; stronger effect = higher value; B-score at 10 µM; actives 0.42% (n = 310,000); AID 2227, 2009;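 active = B-score of calcium response area above 5 SD of library B-scores, with initial fluorescence ratio within 5 SD of library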;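 note: B-score of integrated fluorescence ratio over time as area under calcium response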
TRPC6 inhibitor: mouse TRPC6 channel inhibitors, primary screen, cell-based, HEK293, membrane potential dye | actives 1.1% (n = 310,000) | Short transient receptor potential channel 6 (Mus musculus), Q61143 | B-score at 10 µM | ACh-evoked depolarization; stronger effect = lower value;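 active = B-score under library mean minus 3 SD, initial fluorescence not abnormally high, positive integrated signal ratio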;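 note: B-score derived from integrated fluorescence ratio over the kinetic read; more negative B-score means stronger inhibition of depolarization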
Active calls of the source: *; i = inactive.

SMILES	TRPC6 act	TRPC4 act	TRPC4 block	TRPC4 potent	TRPC6 inhibitor
COC(=O)c1ccc(CSc2nc3ccccc3c(=O)n2CC(C)C)o1	i	i	-7*	i	i
CC(=O)c1c(C)[nH]c(C(=O)CN2C(=O)NC(C)(c3ccc(C)cc3)C2=O)c1C (stereo not given)	i	44*	i	i	i
Clc1ccc(OCCCc2nc(-c3ccncc3)no2)c(Cl)c1	i	i	-9*	i	i
CCCC(=O)N/C(N)=N/c1nc(C)c2cc(C)ccc2n1	i	i	i	i	i
COc1ccc(Cl)cc1NC(=O)NCC1CCN(Cc2cc(C)ccc2C)CC1	i	i	i	i	i
c1ccc2c(N3CCCCC3)nc(N3CCCC3)nc2c1	i	i	i	i	i
C=CSc1sc(Cl)c(N2CCOCC2)c1[N+](=O)[O-]	i	i	i	i	i
Nc1ccc(C(=O)NCCCSc2ccccc2)cc1[N+](=O)[O-]	i	i	i	i	i
COc1ccccc1CC(Cc1nc2ccccc2[nH]1)c1nc2ccccc2[nH]1 (stereo not given)	i	i	-6*	i	i
N/C(Cc1cccc2ccccc12)=N\OC(=O)c1cccs1	i	i	-6*	i	i
O=C(CCN1CCN(Cc2ccccc2)CC1)Nc1ccc(OCc2ccccc2)cc1	i	i	i	15*	i
Cc1cc(N2CCCCCC2)nc2ccc(F)cc12	i	i	-6*	i	i
O=C(c1cc2cc(Br)cc(Br)c2oc1=O)N1CCCC1	i	i	i	17*	i
Cc1cccc(OCCCCCn2ccnc2)c1	i	i	i	14*	i
COc1ccc([C@@H]2[C@@H]3C(=O)N(C(C)(C)C)C(=O)[C@@H]3[C@]3(C)C(=O)N(c4cccc(Br)c4)C(=O)N23)cc1	i	i	i	i	i
COc1ccc(CCN=C(N)NS(=O)(=O)c2ccc(OC)cc2)cc1	i	i	i	i	i
CCn1c(C)nc2cc(C(=O)N/N=C/c3ccc(O)c(O)c3O)ccc21	i	i	i	14*	i
CC(C)(C)NC(=O)CN(C(=O)CNS(=O)(=O)c1ccc(Cl)cc1)c1ccc2c(c1)OCCO2	i	i	i	i	i
CC(=O)c1cccc(NC(=O)CCN2C(=O)C3C4CCC(C4)C3C2=O)c1 (stereo not given)	i	i	i	i	i
OC12CCCCC1C(c1ccc3c(c1)OCO3)N(Cc1ccc(F)cc1)CC2 (stereo not given)	i	48*	i	i	i
NCCNc1ccc([N+](=O)[O-])c(NC2CC2)c1	i	i	i	16*	i
COc1ccc(C(=O)NNC(=S)NC(=O)c2ccc(F)cc2)cc1Br	i	49*	i	i	i
C#CCN(C(=O)CC1C(=O)NCCN1C/C=C/c1ccccc1)C1CCCCC1 (stereo not given)	i	i	i	i	i
Clc1ccc(N=C2SCC3CCCCN23)cc1 (stereo not given)	i	i	i	23*	i
COc1cc(O)c(CCC(=O)c2ccc(OC)c(OC)c2)c(OC)c1	i	i	i	i	i
SMILES	TRPC6 act	TRPC4 act	TRPC4 block	TRPC4 potent	TRPC6 inhibitor
CCOc1cc(/C=N/NC(=O)C2CC2)ccc1OC(C)C	i	i	i	i	i
O=C(N/N=C/c1cccc2ccccc12)c1ccccc1Cl	i	i	i	10*	i
c1ccc(-c2ccccc2OCCOCCN2CCCCC2)cc1	i	i	-5*	i	i
Cc1cccc(NC(=S)NCC(c2cccnc2)N(C)C)c1C (stereo not given)	i	101*	i	i	i
CCC(=O)NC(=S)Nc1ccc(NC(=O)COc2ccc(Cl)c(C)c2)cc1	i	i	i	i	i
CCOC(=O)C(CCCCCOc1ccccc1[N+](=O)[O-])C(=O)OCC	i	i	-6*	i	i
COc1ccc(-n2nc(C(=O)O)cc2-c2ccccc2)cc1	i	i	i	i	i
C#CCCOC(=O)N1C2=NC(C(=O)OC)=C(C(=O)OC)[C@@H]3N(C)c4ccccc4[C@]23C[C@H]1C(=O)OC	i	i	i	i	i
COc1ccc(/C=C2/C(=O)C(C)(C(C)C)CCC2C)cc1 (stereo not given)	i	i	i	i	i
Cc1cccc(NC(=S)NC(C)CCc2ccccc2)c1 (stereo not given)	i	i	i	i	i
CCC(NC(=O)c1cncc(Br)c1)c1ccccc1 (stereo not given)	i	i	i	i	i
COc1ccc(-n2nc(C(=O)NCC(=O)N3CCC(C)CC3)c3ccccc3c2=O)cc1Cl	i	i	i	i	i
COc1ccc(C(=O)NC(=S)NNC(=O)c2cccc(C)c2)cc1	i	214*	i	i	i
Cn1c(/N=C/c2ccccc2[N+](=O)[O-])nc2ccccc21	i	i	i	15*	i
C/C(=N\NC(=O)c1cc2ccccc2cc1O)c1ccccn1	i	53*	i	i	i
NC(=NC1CCCCC1)c1ccc(Cl)cc1	i	i	-5*	i	i
CC(Oc1ccccc1)C(=O)Nc1ccc(NC(=O)c2ccccc2)cc1 (stereo not given)	i	i	i	i	i
CN(C)c1ccc(C(CNC(=O)Cc2cccc3ccccc23)N(C)C)cc1 (stereo not given)	i	77*	i	i	i
O=C(CN(Cc1ccc(F)cc1)C(=O)CCC(=O)Nc1nccs1)NCc1ccccc1	i	i	i	i	i
O=c1cc(CN2CCN(c3cccc(C(F)(F)F)c3)CC2)nc2sccn12	i	i	i	i	i
O=C(c1cc2c(ccc3ccccc32)o1)N1CCN(c2ncc(C(F)(F)F)cc2Cl)CC1	i	80*	i	i	i
NC(=O)c1nsc(C(=O)N(Cc2ccco2)C(C(=O)NCC2CCCO2)c2ccc(O)cc2)c1N (stereo not given)	i	i	i	i	i
C[C@@H]1CN(C(=O)c2cc(COc3cccc(C(F)(F)F)c3)on2)C[C@H](C)O1	i	i	i	i	i

From PubChem BioAssay
